Source: ChEMBL document CHEMBL3272214, “2-Deaminoactinomycin D, synthesis and interaction with deoxyribonucleic acid” (J Med Chem, 1977)
Activity calls are given as the source filed them. No cut-off for these calls is given here. *1 amine or outer side, *2 acyl side, *3 side chain or, on linkers, in order; H or OH if unused. Where a SMILES comes first, the peptide text is derived from it. Bridges are numbered along the chain shown (N, C = ends). Roman numbers before positions name the chains, in order. [ ]: non-standard residue; d: D form. Actinocin(1to9) = Cc1c2oc3c(C)ccc(C(=O)[*:2])c3nc-2c(C(=O)[*:1])c(N)c1=O; NMeV = CN[C@H](C(=O)O)C(C)C; Sar = CNCC(=O)O

Legend:
[1] = test system: P388; experiment: Antitumor activity against mouse P388 cells allografted in mouse assessed as increase in life span at 0.108 mg/kg administered qd on day 1, 5 and 9 relative to control; type: functional; settings: P388, 24 h
Procedure, shortened: (§1)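 In vivo testing in tumour-bearing mice was run by the NCI Division of Cancer Treatment. Drug was given on a QD 1, 5, 9 schedule, and 15 mg/kg was the highest dose tested. Toxicity was judged by weight loss of treated animals. Activity is expressed as % increase in life-span (ILS) over untreated tumour-bearing controls.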

[2] = test system: Calf thymus DNA; experiment: Binding affinity to calf thymus DNA assessed as change in melting temperature at 5.2 X 10^-6 M by thermal denaturation assay; type: nucleic-acid assay; settings: Bos taurus
Procedure, shortened: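 Calf thymus DNA filtered, concentration set by A259 (ε 6800). Drug in Me2SO diluted into 0.01 M phosphate pH 7.0. Final: drug 5.2×10⁻⁶ M, DNA 5.2×10⁻⁵ M (P), EDTA 1×10⁻⁵ M, 5% Me2SO. Equilibrated at 50 °C, then heated at 18 °C/h while absorbance was recorded. Tm corrected for volume expansion, temperature lag and baseline. ΔTm = Tm(complex) − Tm(DNA).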

[3] = test system: L1210; experiment: Inhibition of RNA synthesis in mouse L1210 cells assessed as [3H]-uridine incorporation preincubated for 3 hrs before [3H]-uridine addition measured after 1 hr by scintillation spectrometric analysis; type: functional; settings: read-out: ED50 (the source's name)
Procedure, shortened: (§2)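 L1210 cell assay run by a previously described method. Compounds were dissolved in Me2SO and diluted in growth medium to a final 1% Me2SO. The value reported is ED50.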

[4] = test system: Escherichia coli; experiment: Induction of Escherichia coli omega enzyme-mediated relaxation of Escherichia coli (RR1) pBR313 closed circular DNA at 40 X 10^-12 mol preincubated for 10 mins followed by enzyme-addition measured after 30 mins by agarose gel electrophoretic analysis
Procedure, shortened: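 Plasmid pBR313 was isolated from E. coli RR1 cleared lysate by agarose A50 gel filtration. 1.10 μg DNA in 80 mM potassium phosphate pH 7.6, 3 mM MgCl2, 1 mM EDTA was preincubated with drug (40×10⁻¹² mol) for 10 min at 37 °C. About 300 units of ω enzyme were added for 30 min. The reaction was stopped with EDTA and phenol/chloroform extracted. Read-out was 0.7% agarose slab gel electrophoresis with ethidium staining, compared with ethidium bromide.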

[5] = test system: L1210; experiment: Inhibition of DNA synthesis in mouse L1210 cells assessed as [3H]-thymidine incorporation preincubated for 3 hrs before [3H]-thymidine addition measured after 1 hr by scintillation spectrometric analysis; type: functional; settings: read-out: ED50 (the source's name); procedure, shortened: as §2
[6] = test system: P388; experiment: Antitumor activity against mouse P388 cells allografted in mouse assessed as increase in life span at 15 mg/kg administered qd on day 1, 5 and 9 relative to control; type: functional; settings: P388, 24 h; procedure, shortened: as §1
[7] = test system: Calf thymus DNA; experiment: Binding affinity to calf thymus DNA at 10:1 DNA to drug molar ratio by circular dichroism spectroscopic analysis; type: nucleic-acid assay; settings: Bos taurus
[8] = test system: Calf thymus DNA; experiment: Binding affinity to calf thymus DNA by NMR spectroscopic analysis; type: nucleic-acid assay; settings: Bos taurus
[9] = test system: Mus musculus; experiment: Toxicity in mouse allografted with mouse P388 cells assessed as weight loss at 1.94 to 15 mg/kg administered qd on day 1, 5 and 9; type: organism-based; parameters: dose 1.94-15 mg/kg
Procedure, shortened: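 Mice were dosed on a QD 1, 5, 9 schedule at doses up to 15 mg/kg. Toxicity was judged by weight loss of treated animals.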

[10] = test system: P388; experiment: Antitumor activity against mouse P388 cells allografted in mouse assessed as increase in life span at 1.94 mg/kg administered qd on day 1, 5 and 9 relative to control; type: functional; settings: P388, 24 h; procedure, shortened: as §1

Row | Compound | ILS at 0.108 mg/kg [1] [%] | ΔTm [2] [°C] | EC50 [3] [µM] | Activity [4] | EC50 [5] [µM] | ILS at 15 mg/kg [6] [%] | Activity [7] | Activity [8] | Activity [9] | ILS at 1.94 mg/kg [10] [%]
1 | Cc1c2oc3c(C)ccc(C(=O)N[C@@H]4C(=O)N[C@H](C(C)C)C(=O)N5CCC[C@H]5C(=O)N(C)CC(=O)N(C)[C@@H](C(C)C)C(=O)O[C@@H]4C)c3nc-2c(C(=O)N[C@@H]2C(=O)N[C@H](C(C)C)C(=O)N3CCC[C@H]3C(=O)N(C)CC(=O)N(C)[C@@H](C(C)C)C(=O)O[C@@H]2C)c(N)c1=O [DACTINOMYCIN] (I: T[dV]P[Sar][NMeV] / II: T[dV]P[Sar][NMeV]; ester I:1-I:C, II:1-II:C; linker I:N-II:N via Actinocin(1to9)) | 100 | 7.1 | 0.009 | Active | 0.4 | – | – | – | – | –
2 | COc1cccc2c1C(=O)c1c(O)c3c(c(O)c1C2=O)C[C@@](O)(C(C)=O)C[C@@H]3O[C@H]1C[C@H](N)[C@H](O)[C@H](C)O1 | – | – | – | Active | – | – | – | – | – | –
3 | Cc1c2oc3c(C)ccc(C(=O)N[C@@H]4C(=O)N[C@H](C(C)C)C(=O)N5CCC[C@H]5C(=O)N(C)CC(=O)N(C)[C@@H](C(C)C)C(=O)O[C@@H]4C)c3nc-2c(C(=O)N[C@@H]2C(=O)N[C@H](C(C)C)C(=O)N3CCC[C@H]3C(=O)N(C)CC(=O)N(C)[C@@H](C(C)C)C(=O)O[C@@H]2C)cc1=O | – | 9.9 | 0.7 | Active | 63 | 92 | Active | Active | Non-toxic | 46
4 | CC[n+]1c(-c2ccccc2)c2cc(N)ccc2c2ccc(N)cc21 | – | – | – | Active | – | – | – | – | – | –
5 | Cc1c2oc3c(C)ccc(C(=O)N[C@@H]4C(=O)N[C@H](C(C)C)C(=O)N5CCC[C@H]5C(=O)N(C)CC(=O)N(C)[C@@H](C(C)C)C(=O)O[C@@H]4C)c3nc-2c(C(=O)N[C@@H]2C(=O)N[C@H](C(C)C)C(=O)N3CCC[C@H]3C(=O)N(C)CC(=O)N(C)[C@@H](C(C)C)C(=O)O[C@@H]2C)c(O)c1=O | – | 0 | 24 | – | > 100 | – | – | – | – | –
6 | Cc1c2oc3c(C)ccc(C(=O)N[C@@H]4C(=O)N[C@H](C(C)C)C(=O)N5CCC[C@H]5C(=O)N(C)CC(=O)N(C)[C@@H](C(C)C)C(=O)O[C@@H]4C)c3nc-2c(C(=O)N[C@@H]2C(=O)N[C@H](C(C)C)C(=O)N3CCC[C@H]3C(=O)N(C)CC(=O)N(C)[C@@H](C(C)C)C(=O)O[C@@H]2C)c(Cl)c1=O | – | 1.6 | 13 | Active | 86 | – | Active | – | – | –
